Measured values: ChEMBL document CHEMBL3576843, “Neopetrocyclamines A and B, polycyclic diamine alkaloids from the sponge Neopetrosia cf exigua” (2015)

Experiments:
Format in all cases: functional
[1] = tested on: UO-31; assay: Cytotoxicity against human UO31 cells after 48 hrs by XTT assay; conditions: UO-31, 48 h
How it was run: (§1)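 Cells seeded at 5000/well in medium lacking phenol red and antibiotics, allowed 60 min to attach, then compound dilutions or DMSO solvent control added. Incubated 48 h with compound; viability measured by XTT proliferation assay per kit protocol; growth inhibition expressed as GI50.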

[2] = tested on: A498; assay: Cytotoxicity against human A498 cells after 48 hrs by XTT assay; conditions: A498, 48 h; how it was run: as §1
[3] = tested on: SF-295; assay: Cytotoxicity against human SF295 cells after 48 hrs by XTT assay; conditions: SF-295, 48 h; how it was run: as §1

SMILES	GI50 [1] [µM]	GI50 [2] [µM]	GI50 [3] [µM]
C1=C/[C@H]2[C@@H]3CCCC[C@H]3C[C@@H]2NCCCN[C@@H]2C[C@@H]3CCCC[C@H]3[C@@H]2/C=C/1 [HALICLONADIAMINE]	8	5.9	6.3
C1=C[C@H]2/C=C/CCCCC/C=C\CCNCCCNC[C@H]2[C@@H]2CCCC[C@@H]12	> 20	> 20	> 20
C1=C[C@H]2/C=C/CCCCC/C=C\CCN3C=[N+](CCC3)C[C@H]2[C@@H]2CCCC[C@@H]12	> 20	> 20	> 20
C1=C/[C@H]2[C@@H]3CCCC[C@H]3C[C@H]2NCCCN[C@@H]2C[C@@H]3CCCC[C@H]3[C@@H]2/C=C/1	3	2.9	0.8
